Measured values as given in paper PMC11904481 (ESMO Open, 2025).
Where two headings read alike, the source gives them in different places.

What was measured:
[1] = biological target: ERK1/2 kinase; details: read-out: enzymatic IC50; cited from earlier work
[2] = test system: patients with locally advanced unresectable or metastatic, relapsed and/or refractory nonhematological malignancies; assay: Phase I dose escalation: MTD / DLT determination; format: in vivo, human
How it was run: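 I.v. test compound started at 0.45 mg/kg weekly in 28-day cycles (1 h infusion). Accelerated titration used single-patient cohorts with 100% increments up to 3.6 mg/kg, then 3 + 3 cohorts above 3.6 mg/kg. Schedule 2: weekly, 4 h infusion (minimum 2 h). Schedule 3: days 1, 4, 8 (later also 11, 15) of 21-day cycles, ≥4 h infusion, ≥6 h for doses >9.6 mg/kg. MTD/RP2D derived from DLTs.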

[3] = test system: models of head and neck SCC; details: cited from earlier work
[4] = test system: patients with locally advanced unresectable or metastatic, relapsed and/or refractory nonhematological malignancies; assay: Phase I clinical activity; format: in vivo, human
How it was run: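 Open-label multicenter dose escalation in adults with MAPK-altered or 11q-AMP solid tumors. The test compound was given i.v. on three schedules: weekly per 28-day cycle at 0.45-5.4 mg/kg (1-2 h infusion) or 4.8-9.6 mg/kg (4 h); or on days 1, 4, 8 (±11, 15) per 21-day cycle at 3.6-11.3 mg/kg. Investigator assessed response by RECIST v1.1. Evaluable patients had ≥1 dose plus baseline and ≥1 post-treatment tumor assessment.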

[5] = Phase I plasma pharmacokinetics; format: in vivo, human

For `O=C1Nc2cc3[nH]nc(-c4ccncc4)c3cc2CN1Cc1ccccc1` [KO-947], the IC50 [1] is listed as 0.01 µM, the “recommended dose (RP2D)” value ([2]; i.v. days 1, 4, 8, 11, and 15 every 21 days, ≥4-hour infusion) is listed as 8.5 mg/kg and the “patients who experienced DLTs” value ([2]; schedule 1 cohort 5, 5.4 mg/kg, grade 3 QTc prolongation and grade 3 retinopathy) is listed as 2/6. The DLTs ([2]; schedule 1 cohorts 1-4 (0.45-3.6 mg/kg), six patients) was “no DLTs”, the maximum administered dose ([2]; schedule 2, once weekly, 28-day cycle, 4-hour infusion) was 9.6 mg/kg and the DLTs ([2]; schedule 2 cohort 9 (9.6 mg/kg), two patients of six) was “DLT of QTc prolongation”. The DLTs ([2]; schedule 2 cohorts 5-8 (4.8-7.2 mg/kg)) was “no DLTs”, the maximum administered dose ([2]; schedule 3, 21-day cycle) was 11.3 mg/kg and the DLTs ([2]; schedule 3 cohort 3, 6.4 mg/kg) was “One DLT of hypotension”. The DLTs ([2]; schedule 3 cohort 4 (8.5 mg/kg, n = 3)) was “No DLTs”, the DLTs ([2]; schedule 3 cohort 5 (11.3 mg/kg), one patient of six) was “DLT of an infusion-related reaction” and the DLTs ([2]; schedule 3 cohorts 1 or 2 (3.6-4.8 mg/kg), six patients) was “no DLTs”. For the same compound, the antitumor response ([3]; 11q-AMP models of head and neck cancer) was “Complete responses and tumor regression”, the overall response rate ([3]; mouse models of head and neck SCC with 11q-AMP) was 56% and the overall response rate ([3]; mouse models of head and neck SCC, 11q13WT) was 9%. The best overall response ([4]; all schedules) was “stable disease”, the “complete or partial responses” value ([4]; all schedules) was “No complete or partial responses” and the “patients discontinued owing to disease progression” value ([4]; schedule 3) was 67%. For the same compound, the “stable disease as best overall response” value ([4]; schedule 3) was 37%, the “stable disease as best overall response” value ([4]; schedules 1 and 2) was 15% and the plasma concentration ([5]; 11.3 mg/kg, cohort 5 of schedule 3, 6-hour infusion, held for ∼4 hours) was ~3600 ng/mL. For the same compound, the “dose proportionality of exposure, slope” value ([5]; after a single dose, noncompartmental analysis) was 1.2, the accumulation ([5]; all dosing schedules) was “None to minimal accumulation” and the half-life ([5]; human, plasma, intravenous) was 6.5 to 24 h. For the same compound, the half-life ([5]; human, plasma, intravenous, 3.6 mg/kg) was ~6.65 h, the Cmax ([5]; human, plasma, intravenous, 3.6 mg/kg, highest Cmax, 1-hour infusion) was 3630 ng/mL and the Vd ([5]; in vivo) was “moderate”. For the same compound, the “plasma CL” value ([5]; in vivo) was “moderate” and the “time at which Cmax was achieved (near the end of the infusion)” value ([5]; schedules 2 and 3) was ~4 h.
